Calls of active or inactive are those of the source. No cut-off for these calls is given here.

Here are results for 22 compounds from ChEMBL document CHEMBL1641380, “Novel tetrahydropyrido[3,2-c]pyrroles as 5-HT(7) antagonists” (Bioorg Med Chem Lett, 2011).

For series [1], the target named is 5-hydroxytryptamine receptor 7 (Rattus norvegicus, UniProt P32305). The experiment in a line: Displacement of [3H]5-CT from rat recombinant 5HT7 receptor expressed in HEK293 cells after 60 mins. Type of series: cell-based. In short, it runs like this: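 Membranes from HEK-293 cells stably expressing rat 5-HT7 incubated 60 min at room temperature with 1 nM [3H]5-CT and increasing test compound; rapid filtration, radioactivity counted. IC50 from nonlinear sigmoidal fits, Ki by Cheng-Prusoff. Means of three experiments in triplicate, SEM; final DMSO ≤0.4%.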
Sequence of 5-hydroxytryptamine receptor 7 (Rattus norvegicus, UniProt P32305) (P32305 whole entry): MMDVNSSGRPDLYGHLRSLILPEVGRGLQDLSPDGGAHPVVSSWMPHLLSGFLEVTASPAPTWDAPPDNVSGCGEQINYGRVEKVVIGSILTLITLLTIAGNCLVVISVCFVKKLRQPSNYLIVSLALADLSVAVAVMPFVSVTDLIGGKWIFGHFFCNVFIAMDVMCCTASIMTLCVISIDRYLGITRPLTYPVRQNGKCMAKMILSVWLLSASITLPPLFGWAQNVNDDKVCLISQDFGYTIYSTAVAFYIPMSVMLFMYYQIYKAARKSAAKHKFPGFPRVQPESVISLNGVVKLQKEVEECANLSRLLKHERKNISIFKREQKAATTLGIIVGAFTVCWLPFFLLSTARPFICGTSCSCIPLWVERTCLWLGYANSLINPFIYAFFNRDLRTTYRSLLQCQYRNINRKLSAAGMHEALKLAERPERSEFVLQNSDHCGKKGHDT
In general terms: Displacement assays read how much labelled ligand stays bound in the presence of the test substance.

The nature of series [2]: Drug level in rat brain at 10 mg/kg, ip after 1 hr. As to conditions: read-out: Drug uptake. Also noted: dose 10 mg/kg, route intraperitoneal. Type of series: ADME, organism-based. In short, it runs like this:
(§1)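 Rats dosed 10 mg/kg intraperitoneally; brain and plasma compound concentrations measured 1 h after dosing.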

Series [3] in a line: Binding affinity to adrenergic alpha1 receptor.
Series [4] is described as follows: Drug level in rat plasma at 10 mg/kg, ip after 1 hr. Format: ADME, organism-based. Also noted: dose 10 mg/kg, route intraperitoneal. As to conditions: read-out: Drug uptake. The method, boiled down:
as §1

For series [5], the target named is 5-hydroxytryptamine receptor 7 (Rattus norvegicus) (UniProt P32305). In words: Antagonist activity at rat recombinant 5HT7 receptor expressed in HEK293 cells assessed as decrease of 5-CT-induced increase of cAMP level after 20 mins by competitive immunoassay. (In general: Changes in cAMP serve as a functional read-out for many G protein-coupled receptors.)
Sequence of 5-hydroxytryptamine receptor 7 (Rattus norvegicus) (P32305 whole entry): as above
Series [6] relates to Rattus norvegicus. In words: Inhibition of 5-CT-induced hypothermia in rat at 10 mg/kg, ip. Also noted: dose 10 mg/kg. Format: functional, organism-based. In short, it runs like this: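 Conscious rats given test compound intraperitoneally at 10 mg/kg; antagonism of hypothermia induced by the 5-HT7 agonist 5-CT assessed.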
Series [7] deals with 5-hydroxytryptamine receptor 7 (Homo sapiens, UniProt P34969). The experiment in a line: Binding affinity to 5HT7 receptor.
Sequence of 5-hydroxytryptamine receptor 7 (Homo sapiens, UniProt P34969) (P34969 whole entry): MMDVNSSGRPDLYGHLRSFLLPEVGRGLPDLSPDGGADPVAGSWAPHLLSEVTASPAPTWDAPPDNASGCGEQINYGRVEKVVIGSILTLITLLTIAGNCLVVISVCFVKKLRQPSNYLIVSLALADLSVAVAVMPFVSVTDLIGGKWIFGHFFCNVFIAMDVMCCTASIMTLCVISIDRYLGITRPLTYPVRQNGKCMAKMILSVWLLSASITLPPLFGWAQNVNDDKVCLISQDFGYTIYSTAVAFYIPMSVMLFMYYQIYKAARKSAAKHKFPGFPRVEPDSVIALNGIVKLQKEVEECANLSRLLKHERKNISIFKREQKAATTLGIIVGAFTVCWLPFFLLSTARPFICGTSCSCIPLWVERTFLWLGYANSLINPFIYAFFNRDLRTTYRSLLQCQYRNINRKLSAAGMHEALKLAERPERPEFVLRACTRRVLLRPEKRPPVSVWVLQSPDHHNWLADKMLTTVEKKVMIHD

On to `CCN1CCc2c(c(-c3ccc(Cl)cc3)cn2Cc2ccccc2)C1`, for which the Ki in series [1] amounted to 250 nM.
As for `Cc1ccc(-c2cn(Cc3ccccc3)c3c2CNCC3)cc1`, the concentration at 1 h in series [2] is 27 µM; in series [4], 3 µM. In series [3], this compound returned an Activity of 5 nM. Besides, the pKb in series [5] turned out to be 7.6. Besides, in series [1], the Ki was 35 nM. The result in series [6] was Active.
Regarding `Clc1ccc(-c2nn(Cc3ccccc3)c3c2CNCC3)cc1`, the inhibitory constant (Ki) in series [7] is 14 nM.
For `COc1ccc(-c2cn(Cc3ccccc3)c3c2CNCC3)cc1`, the Ki in series [1] is 290 nM.
Turning to `Clc1ccc(Cn2cc(-c3ccccc3)c3c2CCNC3)cc1`, the Ki in series [1] was determined as 753 nM.
Same read-out and setting: under `Clc1ccc(-c2cn(Cc3cccc(Cl)c3)c3c2CNCC3)cc1` stands 533 nM; under `CC(C)(C)c1ccc(-c2cn(Cc3ccccc3)c3c2CNCC3)cc1`, 10000 nM.
`Clc1ccc(-c2cn(Cc3ccccc3)c3c2CNCC3)cc1`: the pKb in series [5] stood at 7.2. Besides, in series [1], the Ki stood at 107 nM.
With `FC(F)(F)c1ccc(-c2cn(Cc3ccccc3)c3c2CNCC3)cc1`, the Ki in series [1] was found to be 167 nM.
Consider `Clc1ccc(-c2cn(Cc3ccccc3)c3c2CNCC3)c(Cl)c1`, for which the Ki in series [1] came to 2070 nM.
As to `CC(C)N1CCc2c(c(-c3ccc(Cl)cc3)cn2Cc2ccccc2)C1`, the Ki in series [1] stood at 370 nM.
Take `Clc1ccccc1Cn1cc(-c2ccccc2)c2c1CCNC2`: in series [1], the Ki was 2290 nM.
Take `c1ccc(Cn2cc(-c3ccccc3)c3c2CCNC3)cc1`: the pKb in series [5] was found to be 6.7. The Ki in series [1] is 220 nM.
As to `Fc1ccc(-c2cn(Cc3ccccc3)c3c2CNCC3)cc1`, the Ki in series [1] came out at 45 nM.
Turning to `Fc1cccc(-c2cn(Cc3ccccc3)c3c2CNCC3)c1`, in series [1], the Ki worked out at 2730 nM.
The same measure, in the same setting: in the case of `FC(F)(F)Oc1ccc(-c2cn(Cc3ccccc3)c3c2CNCC3)cc1` it was 10000 nM; in that of `Clc1cccc(Cn2cc(-c3ccccc3)c3c2CCNC3)c1`, 6600 nM; in that of `CN1CCc2c(c(-c3ccc(Cl)cc3)cn2Cc2ccccc2)C1`, 36 nM.
On the same count and under the same terms, in the case of `Clc1ccc(-c2cn(Cc3ccccc3)c3c2CNCC3)cc1Cl` it was 4470 nM; in that of `Clc1cccc(-c2cn(Cc3ccccc3)c3c2CNCC3)c1`, 10000 nM.
Still for that read-out and setting: in the case of `O=[N+]([O-])c1ccc(-c2cn(Cc3ccccc3)c3c2CNCC3)cc1` it was 450 nM; in that of `Oc1ccc(-c2cn(Cc3ccccc3)c3c2CNCC3)cc1`, 10000 nM.

The Ki is a measure of affinity in units of concentration, obtained from inhibition or displacement. Usually pKb stands for −log10 of the Kb, conventionally taken in molar units.
